ChEMBL document CHEMBL1144657, “Discovery of heterobicyclic templates for novel metabotropic glutamate receptor subtype 5 antagonists” (Bioorg Med Chem Lett, 2007)
Calls of active or inactive are those of the source. The rule behind the calls is not given here.

target: Metabotropic glutamate receptor 5 (Rattus norvegicus) (UniProt P31424); test: Displacement of [3H]MPEP from mGluR5 in rat brain membrane at 100 uM; assay type: cell membranes
How it was run: (§1)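 Binding was measured by the NIMH Psychoactive Drug Screening Program in rat brain membranes, with [3H]MPEP as the mGluR5 radioligand. Single-concentration screens are reported as percent inhibition of [3H]MPEP binding at 10 μM, and some compounds were also tested at 100 μM. For selected compounds, IC50 was determined using a previously published protocol.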

Sequence of Metabotropic glutamate receptor 5 (Rattus norvegicus) (P31424 21-1203 limits assumed): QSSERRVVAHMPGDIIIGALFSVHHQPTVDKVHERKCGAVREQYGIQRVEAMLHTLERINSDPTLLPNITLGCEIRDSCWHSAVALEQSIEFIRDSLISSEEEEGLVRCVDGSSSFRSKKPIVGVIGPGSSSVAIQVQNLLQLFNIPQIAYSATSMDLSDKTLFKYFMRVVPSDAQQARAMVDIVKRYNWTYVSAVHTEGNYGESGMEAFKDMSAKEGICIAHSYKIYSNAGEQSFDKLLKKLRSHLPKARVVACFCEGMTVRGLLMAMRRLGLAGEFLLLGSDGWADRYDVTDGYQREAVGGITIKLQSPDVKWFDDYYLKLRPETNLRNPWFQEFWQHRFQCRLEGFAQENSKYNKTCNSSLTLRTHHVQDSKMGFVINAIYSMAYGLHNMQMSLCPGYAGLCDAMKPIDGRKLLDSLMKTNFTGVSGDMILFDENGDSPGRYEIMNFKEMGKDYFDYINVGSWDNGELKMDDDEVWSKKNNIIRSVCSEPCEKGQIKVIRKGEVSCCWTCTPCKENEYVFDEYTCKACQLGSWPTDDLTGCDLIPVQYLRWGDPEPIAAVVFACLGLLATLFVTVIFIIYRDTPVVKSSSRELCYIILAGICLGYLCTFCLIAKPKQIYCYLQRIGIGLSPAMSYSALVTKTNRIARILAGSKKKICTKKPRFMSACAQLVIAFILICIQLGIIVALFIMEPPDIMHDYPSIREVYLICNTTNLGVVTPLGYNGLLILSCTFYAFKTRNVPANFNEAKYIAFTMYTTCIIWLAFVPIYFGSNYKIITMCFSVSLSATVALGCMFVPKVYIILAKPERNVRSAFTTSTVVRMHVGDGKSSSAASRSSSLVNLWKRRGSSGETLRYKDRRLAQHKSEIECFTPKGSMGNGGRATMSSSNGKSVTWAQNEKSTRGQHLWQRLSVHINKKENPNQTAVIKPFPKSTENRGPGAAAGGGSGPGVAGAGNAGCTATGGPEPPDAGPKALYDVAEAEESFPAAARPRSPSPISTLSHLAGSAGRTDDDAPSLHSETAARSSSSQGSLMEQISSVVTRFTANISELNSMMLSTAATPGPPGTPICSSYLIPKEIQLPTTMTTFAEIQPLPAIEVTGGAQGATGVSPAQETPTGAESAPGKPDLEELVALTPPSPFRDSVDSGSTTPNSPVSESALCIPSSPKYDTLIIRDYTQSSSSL

For `Cc1nc2cc(-c3ccc(F)cc3)ccc2s1`, the Activity was “inactive”.
`Cc1nc2cc(-c3ccccc3)ccc2s1` was tested, and the Activity was “inactive”.

target: Metabotropic glutamate receptor 5 (Rattus norvegicus, UniProt P31424); test: Displacement of [3H]MPEP from mGluR5 in rat brain membrane; assay type: cell membranes
Sequence (P31424 whole entry): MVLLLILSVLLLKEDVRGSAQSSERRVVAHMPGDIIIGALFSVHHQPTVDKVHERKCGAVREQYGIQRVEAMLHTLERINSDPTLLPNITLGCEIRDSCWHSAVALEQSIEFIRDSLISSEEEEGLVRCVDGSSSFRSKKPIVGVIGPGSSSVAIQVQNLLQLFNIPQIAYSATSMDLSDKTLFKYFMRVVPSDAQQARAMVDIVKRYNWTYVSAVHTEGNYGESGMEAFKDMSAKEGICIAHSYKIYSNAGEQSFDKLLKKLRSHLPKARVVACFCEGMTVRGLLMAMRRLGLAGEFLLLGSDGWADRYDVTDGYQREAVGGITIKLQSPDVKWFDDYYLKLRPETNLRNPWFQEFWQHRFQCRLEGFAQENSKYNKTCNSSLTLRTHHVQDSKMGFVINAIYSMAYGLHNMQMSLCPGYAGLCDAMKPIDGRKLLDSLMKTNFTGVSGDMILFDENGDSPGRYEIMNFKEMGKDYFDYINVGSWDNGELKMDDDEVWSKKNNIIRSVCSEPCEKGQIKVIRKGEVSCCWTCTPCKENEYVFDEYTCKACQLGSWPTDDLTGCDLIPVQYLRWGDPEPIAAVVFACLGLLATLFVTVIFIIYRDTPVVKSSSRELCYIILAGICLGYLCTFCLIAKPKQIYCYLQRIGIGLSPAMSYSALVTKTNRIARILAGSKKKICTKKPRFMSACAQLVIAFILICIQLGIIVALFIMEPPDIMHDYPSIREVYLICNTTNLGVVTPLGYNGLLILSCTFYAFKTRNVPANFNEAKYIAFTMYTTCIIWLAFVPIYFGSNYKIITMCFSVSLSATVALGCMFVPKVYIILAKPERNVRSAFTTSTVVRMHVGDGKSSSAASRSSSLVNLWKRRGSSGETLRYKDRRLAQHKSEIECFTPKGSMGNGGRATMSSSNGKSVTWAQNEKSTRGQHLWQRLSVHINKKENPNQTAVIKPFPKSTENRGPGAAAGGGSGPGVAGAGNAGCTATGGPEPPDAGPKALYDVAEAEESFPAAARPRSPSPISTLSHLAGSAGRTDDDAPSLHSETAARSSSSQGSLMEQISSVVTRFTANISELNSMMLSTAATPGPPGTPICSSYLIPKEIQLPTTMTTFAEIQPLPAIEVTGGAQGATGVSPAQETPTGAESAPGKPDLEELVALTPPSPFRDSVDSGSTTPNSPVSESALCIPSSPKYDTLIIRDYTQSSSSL

First: COc1cc(OC)nc(-c2ccc3ccc(C)nc3c2)n1
Second: COc1ccnc(-c2ccc3ccc(C)nc3c2)n1
The Ki of the first is 3.5-fold higher: 5.43 µM for the first, 1.55 µM for the second. The second binds more tightly here.

Compared with `Cc1ccc2ccc(-c3cccc(C#N)c3)cc2n1`, `Cc1nc2cc(-c3cccc(C#N)c3)ccc2s1` is 19-fold higher in Ki: 0.11 µM for the first, 2.1 µM for the second. The first binds more tightly here.

`Cc1ccc2c(n1)nc(-c1ccccc1)n2Cc1ccccc1` and `Cc1ccc2nc(-c3ccccc3)n(Cc3ccccc3)c2n1` cannot be ordered by Ki: greater than 10 µM for the first, greater than 10 µM for the second.

`Cc1nc2nc(-c3ccccc3)sc2cc1-c1cccs1` and `Cc1ccc2[nH]c(-c3ccccc3)nc2n1` cannot be ordered by Ki: greater than 10 µM for the first, greater than 10 µM for the second.

`Cc1ccc2ccc(-c3cnccn3)cc2n1` and `Cc1ccc2ccc(-c3ncccn3)cc2n1` cannot be ordered by Ki: greater than 60 µM for the first, greater than 20 µM for the second.

`Cc1cc(C)nc(-c2ccc3ccc(C)nc3c2)n1` gave a Ki of 2.09 µM.

`Cc1nc2cc(-c3cccc(Cl)c3)ccc2s1` and `COc1cccc(-c2ccc3sc(C)nc3c2)c1` are within 1.5-fold of each other in IC50: 43.4 µM for the first, 43.1 µM for the second.

Compound `Cc1nc2nc(-c3ccccc3)sc2cc1-c1ccccc1` has an IC50 of 33.5 µM.

target: Metabotropic glutamate receptor 5 (Rattus norvegicus) (UniProt P31424); test: Displacement of [3H]MPEP from mGluR5 in rat brain membrane at 10 uM; assay type: cell membranes; how it was run: as §1

Going from `Cc1nc2nc(-c3ccccc3)sc2cc1-c1cccc(Cl)c1` to `Cc1nc2nc(-c3ccccc3)sc2cc1-c1cccc(C#N)c1`, the Activity rises from 1% to 13%.

`Cc1ccc2ccc(-c3ncc(F)cn3)cc2n1` and `Cc1ccc(-c2ccc3ccc(C)nc3c2)nc1` cannot be ordered by Activity: greater than 1% for the first, 9% for the second.

First: Cc1ccc2ccc(-c3cccs3)cc2n1
Second: Cc1ccc2ccc(-c3ccccn3)cc2n1
The Activity of the first is lower: less than 1% for the first, 28% for the second.

Going from `Cc1ccc2sc(-c3ccccc3)nc2n1` to `Cc1nc2nc(-c3ccccc3)sc2cc1Br`, the Activity falls from 16% to 1%.

Compared with `Cc1cccc(-c2ccc3sc(C)nc3c2)n1`, `COc1ccnc(-c2ccc3sc(C)nc3c2)n1` is higher in Activity: 17% for the first, 39% for the second.

`Cc1ccc2nc(-c3ccccc3)n(C)c2n1` and `Cc1ccc2nc(-c3ccccc3)n(CC3CC3)c2n1` cannot be ordered by Activity: less than 1% for the first, less than 1% for the second.

Compared with `Cc1nc2cc(-c3ncccn3)ccc2s1`, `COc1cc2sc(-c3ccccc3)nc2nc1C` is lower in Activity: 29% for the first, less than 1% for the second.

First: Cc1nc2nc(-c3ccccc3)sc2cc1-c1ccc(F)cc1
Second: Cc1ccc2ccc(-c3ccccc3)cc2n1
The Activity of the first is lower: 3% for the first, 50% for the second.
